Data set [1] relates to Plasmodium falciparum. Description: Antiplasmodial activity against drug-resistant Plasmodium falciparum 3D7r_MMV848. The class given is functional, organism-based. The essentials: (§1)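 In vitro asexual P. falciparum growth inhibition, reported as IC50. The strains were chloroquine-sensitive 3D7; Dd2, resistant to CQ, SDX, PYR, MQ and CYC; TM90C6B, resistant to CQ, PYR and ATO; and 3D7r_MMV848, resistant to MMV692848. A standard antimalarial served as control for each resistant strain. Values are mean ± standard deviation of two independent experiments run in triplicate.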

Data set [2] has as its system Plasmodium falciparum. Description: Resistance index, ratio of IC50 for drug-resistant Plasmodium falciparum Dd2 to IC50 for Plasmodium falciparum 3D7. The class given is functional. In outline: (§2)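 Resistance index computed as IC50 against the resistant strain divided by IC50 against 3D7. IC50 values are mean ± standard deviation of two independent experiments in triplicate. Resistant strains: Dd2 (CQ, SDX, PYR, MQ, CYC), TM90C6B (CQ, PYR, ATO) and 3D7r_MMV848 (MMV692848).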

In data set [3] the test system is Plasmodium falciparum. Description: Resistance index, ratio of IC50 for drug-resistant Plasmodium falciparum 3D7r_MMV848 to IC50 for Plasmodium falciparum 3D7. The class given is functional. In outline: as §2
The subject of data set [4] is Plasmodium falciparum. The data set can be described thus: Resistance index, ratio of IC50 for drug-resistant Plasmodium falciparum TM90C6B to IC50 for Plasmodium falciparum 3D7. The class given is functional. In outline:
as §2

Data set [5] concerns Plasmodium falciparum. The data set can be described thus: Antiplasmodial activity against drug-resistant Plasmodium falciparum Dd2. The class given is functional, organism-based. In outline:
as §1

The test system of data set [6] is Plasmodium falciparum. The data set can be described thus: Antiplasmodial activity against drug-resistant Plasmodium falciparum TM90C6B. The class given is functional, organism-based. The essentials: as §1
The nature of data set [7]: Cytotoxicity against human HepG2 cells. The class given is toxicity, cell-based.
Data set [8] relates to Plasmodium falciparum. The data set can be described thus: Antiplasmodial activity against Plasmodium falciparum 3D7. The class given is functional, organism-based. The essentials: as §1
Data set [9] in a line: Selectivity index, ratio of IC50 for human HepG2 cells to IC50 for Plasmodium falciparum 3D7. The class given is toxicity. As to conditions: HepG2 cells versus Plasmodium falciparum 3D7, read-out: Ratio IC50.

Molecules are shown by their SMILES.

As to `CC1=C(C)[C@H]2[C@H](Cc3ccc(O)cc3)NC(=O)[C@]23OC(=O)C/C=C(/C)C(=O)[C@@H](C)C/C=C/[C@H]3[C@@H]1O`, the IC50 (usually the concentration that inhibits the measured activity by half) is 4 µM in data set [1]; 7 µM in data set [5]; 6 µM in data set [6]; > 100 µM in data set [7]; 4.4 µM in data set [8]. In addition, the entries for the “Ratio IC50” value in data set [2], in data set [3] and in data set [4] were 1.6, 0.9 and 1.4, respectively. For the same compound, the selectivity ratio in data set [9] is > 23.
Take `CC(C)c1c(C(=O)Nc2ccccc2)c(-c2ccccc2)c(-c2ccc(F)cc2)n1CC[C@@H](O)C[C@@H](O)CC(=O)O` [ATORVASTATIN]: in data set [4], the “Ratio IC50” value is on record as >1428. For the same compound, the IC50 in data set [6] is > 1 µM.
Turning to `CCc1nc(N)nc(N)c1-c1ccc(Cl)cc1` [PYRIMETHAMINE], in data set [2], the “Ratio IC50” value is listed as >166. In [5], the IC50 is > 10 µM.

These data come from ChEMBL document CHEMBL5584332, “Structure and Biosynthesis of Perochalasins A-C, Open-Chain Merocytochalasans Produced by the Marine-Derived Fungus Peroneutypa sp. M16” (J Nat Prod, 2024).
